The source made the active and inactive calls. No cut-off for these calls is given here.
What was measured:
[1] = molecular target: T1, Protein cereblon/Poly [ADP-ribose] polymerase 1 (Homo sapiens, UniProt P09874+Q96SW2); experiment: Protac activity at CRBN/PARP1 in human Capan1 cells assessed as induction of PARP1 degradation at 1 to 1000 nM incubated for 24 hrs by Western blot analysis; format: cell-based; details: CAPAN-1, dose nM 1-1000, time 24.0 hrs
In short: (§1)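 Capan-1 cells were treated 24 h (1-1000 nM, or a wider dose range for DC50). Lysis was in RIPA buffer with protease inhibitors, and 20-30 μg protein was blotted. PARP1 was normalized to β-tubulin and to DMSO control, quantified by densitometry. DC50 came from two independent experiments.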
Target sequence in this assay (P09874 2-1014 limits assumed): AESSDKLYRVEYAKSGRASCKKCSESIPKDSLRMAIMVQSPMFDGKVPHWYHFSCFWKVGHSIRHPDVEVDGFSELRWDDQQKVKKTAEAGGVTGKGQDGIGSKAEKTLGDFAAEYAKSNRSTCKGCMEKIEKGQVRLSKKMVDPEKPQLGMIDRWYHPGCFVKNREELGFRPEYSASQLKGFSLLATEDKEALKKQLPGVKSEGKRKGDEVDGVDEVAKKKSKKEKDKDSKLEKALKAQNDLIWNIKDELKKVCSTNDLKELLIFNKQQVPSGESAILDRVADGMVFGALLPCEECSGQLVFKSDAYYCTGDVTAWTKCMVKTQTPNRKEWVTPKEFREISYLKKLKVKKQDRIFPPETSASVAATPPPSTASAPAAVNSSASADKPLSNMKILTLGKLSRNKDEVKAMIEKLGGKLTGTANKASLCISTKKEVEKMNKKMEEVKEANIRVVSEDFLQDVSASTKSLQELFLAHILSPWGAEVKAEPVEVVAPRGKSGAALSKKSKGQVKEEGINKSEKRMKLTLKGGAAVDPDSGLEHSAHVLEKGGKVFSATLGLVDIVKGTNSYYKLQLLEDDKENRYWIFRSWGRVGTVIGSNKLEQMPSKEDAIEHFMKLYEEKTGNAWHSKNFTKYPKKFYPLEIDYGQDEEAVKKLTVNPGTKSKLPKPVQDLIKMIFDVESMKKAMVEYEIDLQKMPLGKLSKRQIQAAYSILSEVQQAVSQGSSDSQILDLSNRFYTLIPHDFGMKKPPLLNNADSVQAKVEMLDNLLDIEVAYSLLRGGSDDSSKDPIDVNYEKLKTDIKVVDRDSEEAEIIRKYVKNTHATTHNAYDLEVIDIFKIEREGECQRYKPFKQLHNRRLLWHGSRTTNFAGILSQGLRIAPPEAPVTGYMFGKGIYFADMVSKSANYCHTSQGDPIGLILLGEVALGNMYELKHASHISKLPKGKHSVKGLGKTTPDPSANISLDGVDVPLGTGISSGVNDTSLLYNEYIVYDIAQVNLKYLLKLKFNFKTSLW
Target sequence in this assay (Q96SW2 whole entry partner): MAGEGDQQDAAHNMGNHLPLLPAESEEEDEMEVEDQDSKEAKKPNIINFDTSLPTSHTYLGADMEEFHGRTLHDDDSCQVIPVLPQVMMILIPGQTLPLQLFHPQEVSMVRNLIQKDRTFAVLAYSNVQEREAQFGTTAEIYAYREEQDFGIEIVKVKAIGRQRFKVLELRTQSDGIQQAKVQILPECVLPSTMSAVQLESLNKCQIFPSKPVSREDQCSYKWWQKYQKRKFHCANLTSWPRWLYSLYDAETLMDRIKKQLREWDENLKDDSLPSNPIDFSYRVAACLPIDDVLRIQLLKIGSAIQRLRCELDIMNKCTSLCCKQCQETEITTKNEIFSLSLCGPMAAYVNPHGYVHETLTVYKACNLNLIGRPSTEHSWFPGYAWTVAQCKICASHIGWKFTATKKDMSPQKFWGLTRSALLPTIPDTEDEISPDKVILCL

[2] = molecular target: T1, Protein cereblon/Poly [ADP-ribose] polymerase 1; experiment: Protac activity at CRBN/PARP1 in human MDA-MB-436 cells assessed as PARP1 protein degradation at 1 to 10 nM incubated for 24 hrs by western blot analysis; format: cell-based; details: dose nM 1-10, time 24.0 hrs
Target sequence in this assay (P09874 2-1014 limits assumed): as the sequence (P09874 2-1014 limits assumed) above
Target sequence in this assay (Q96SW2 whole entry partner): as the sequence (Q96SW2 whole entry partner) above

[3] = molecular target: T1, Protein cereblon/Poly [ADP-ribose] polymerase 1; experiment: Protac activity at CRBN/PARP1 in human Capan1 cells assessed as PARP1 protein degradation at 1 to 10 nM incubated for 24 hrs by western blot analysis; format: cell-based; details: CAPAN-1, dose nM 1-10, time 24.0 hrs; in short: as §1
Target sequence in this assay (P09874 2-1014 limits assumed): as the sequence (P09874 2-1014 limits assumed) above
Target sequence in this assay (Q96SW2 whole entry partner): as the sequence (Q96SW2 whole entry partner) above

[4] = molecular target: T1, Protein cereblon/Poly [ADP-ribose] polymerase 1; experiment: Protac activity at CRBN/PARP1 in human SW-620 cells assessed as induction of PARP1 degradation incubated for 24 hrs by Western blot analysis; format: cell-based
In short: (§2)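 Concentration-response over a wide range, 24 h exposure; PARP1 quantified by western blot and normalized to β-tubulin density; DC50 derived from two biologically independent experiments.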
Target sequence in this assay (P09874 whole entry): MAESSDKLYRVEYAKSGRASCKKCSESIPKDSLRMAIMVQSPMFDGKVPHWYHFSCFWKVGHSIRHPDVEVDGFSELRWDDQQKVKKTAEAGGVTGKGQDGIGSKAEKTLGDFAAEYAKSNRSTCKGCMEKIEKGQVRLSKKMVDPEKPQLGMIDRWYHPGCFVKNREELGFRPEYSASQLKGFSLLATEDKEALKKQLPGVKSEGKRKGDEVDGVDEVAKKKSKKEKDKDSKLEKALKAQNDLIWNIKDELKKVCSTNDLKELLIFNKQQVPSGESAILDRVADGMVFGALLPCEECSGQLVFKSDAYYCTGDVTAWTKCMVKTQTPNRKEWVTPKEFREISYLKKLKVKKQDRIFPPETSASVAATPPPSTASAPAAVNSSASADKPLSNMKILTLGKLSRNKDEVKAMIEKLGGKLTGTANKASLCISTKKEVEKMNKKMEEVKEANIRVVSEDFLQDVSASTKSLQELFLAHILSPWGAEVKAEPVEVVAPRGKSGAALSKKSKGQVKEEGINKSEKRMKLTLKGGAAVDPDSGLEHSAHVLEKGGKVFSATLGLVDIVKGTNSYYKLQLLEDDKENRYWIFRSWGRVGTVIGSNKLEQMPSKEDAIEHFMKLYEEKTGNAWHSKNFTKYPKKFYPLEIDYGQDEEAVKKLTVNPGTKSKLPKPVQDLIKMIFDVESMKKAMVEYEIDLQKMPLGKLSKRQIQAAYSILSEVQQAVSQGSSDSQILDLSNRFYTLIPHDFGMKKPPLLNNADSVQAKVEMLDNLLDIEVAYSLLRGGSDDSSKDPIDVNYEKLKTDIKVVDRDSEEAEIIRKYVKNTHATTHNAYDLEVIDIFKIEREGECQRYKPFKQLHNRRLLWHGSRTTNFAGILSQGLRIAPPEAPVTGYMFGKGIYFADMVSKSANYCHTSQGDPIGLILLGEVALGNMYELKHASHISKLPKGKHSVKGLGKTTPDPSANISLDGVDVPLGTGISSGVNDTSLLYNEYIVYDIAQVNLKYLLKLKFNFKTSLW
Target sequence in this assay (Q96SW2 whole entry): as the sequence (Q96SW2 whole entry partner) above

[5] = molecular target: T1, Protein cereblon/Poly [ADP-ribose] polymerase 1; experiment: Protac activity at CRBN/PARP1 in human CAPAN-1 cells assessed as induction of PARP1 degradation at 100 nM measured after 6 hrs by Western blot analysis; format: cell-based
In short: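 Capan-1 cells were treated with 100 nM over a time course. PARP1 was measured by western blot and normalized to β-tubulin.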
Target sequence in this assay (P09874 2-1014 limits assumed): as the sequence (P09874 2-1014 limits assumed) above
Target sequence in this assay (Q96SW2 whole entry partner): as the sequence (Q96SW2 whole entry partner) above

[6] = molecular target: T1, Protein cereblon/Poly [ADP-ribose] polymerase 1; experiment: Protac activity at CRBN/PARP1 in human MDA-MB-468 cells assessed as induction of PARP1 degradation measured after 24 hrs by Western blot analysis; format: cell-based; in short: as §2
Target sequence in this assay (P09874 whole entry): as the sequence (P09874 whole entry) above
Target sequence in this assay (Q96SW2 whole entry): as the sequence (Q96SW2 whole entry partner) above

[7] = molecular target: T1, Protein cereblon/Poly [ADP-ribose] polymerase 1; experiment: Protac activity at CRBN/PARP1 in human LNCaP cells assessed as induction of PARP1 degradation at 30 nM incubated for 1 to 24 hrs by Western blot analysis; format: cell-based; details: time hrs 1-24
Target sequence in this assay (P09874 2-1014 limits assumed): as the sequence (P09874 2-1014 limits assumed) above
Target sequence in this assay (Q96SW2 whole entry partner): as the sequence (Q96SW2 whole entry partner) above

[8] = molecular target: T1, Protein cereblon/Poly [ADP-ribose] polymerase 1; experiment: Protac activity at CRBN/PARP1 in human HCC1937 cells assessed as induction of PARP1 degradation at 30 nM incubated for 1 to 24 hrs by Western blot analysis; format: cell-based; details: time hrs 1-24
Target sequence in this assay (P09874 2-1014 limits assumed): as the sequence (P09874 2-1014 limits assumed) above
Target sequence in this assay (Q96SW2 whole entry partner): as the sequence (Q96SW2 whole entry partner) above

[9] = molecular target: T1, Protein cereblon/Poly [ADP-ribose] polymerase 1; experiment: Protac activity at CRBN/PARP1 in human SW-620 cells assessed as induction of PARP1 degradation at 30 nM incubated for 24 hrs in presence of 0.1 to 1 uM CRBN ligand pomalidomide by Western blot analysis; format: cell-based
[10] = molecular target: T1, Protein cereblon/Poly [ADP-ribose] polymerase 1; experiment: Protac activity at CRBN/PARP1 in human SW-620 cells assessed as induction of PARP1 degradation at 30 nM incubated for 24 hrs in presence of proteasome inhibitor MG132 by Western blot analysis; format: cell-based
[11] = molecular target: T1, Protein cereblon/Poly [ADP-ribose] polymerase 1; experiment: Protac activity at CRBN/PARP1 in human SW-620 cells assessed as induction of PARP1 degradation at 30 nM incubated for 24 hrs in presence of NEDD8-activating E1 enzyme inhibitor MLN4924 by Western blot analysis; format: cell-based
[12] = test system: LNCaP; experiment: Antiproliferation activity against human LNCAP assessed as cell growth inhibition incubated for 7 days by CCK-8 assay; format: functional, cell-based; details: time 7.0 day
In short: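 Cells were sub-cultured at least twice and seeded for 24 h before dosing. Compounds came from 10 mM DMSO stocks, given as 10 points of 3-fold serial dilution starting at 10-20 μM. Incubation was about 7 days (Capan-1 13 days) at 37 °C, 5% CO2. Read-out was CCK-8 absorbance at 450 nm, as % growth versus DMSO wells (duplicate wells). IC50 was fitted by nonlinear regression; three independent experiments.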

[13] = test system: HUVEC; experiment: Cytotoxicity against HUVEC assessed as reduction in cell viability incubated for 120 hrs by CCK-8 assay; format: cell-based; details: human
[14] = test system: CAPAN-1; experiment: Induction of DNA damage in human Capan1 cells assessed as increase in gammaH2AX foci formation incubated for 24 hrs by Western blot analysis; format: functional, cell-based; details: dose microM 0.1-10, time 24.0 hrs
In short: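 MDA-MB-436 (BRCA1-/-) or Capan-1 (BRCA2-/-) cells were treated 24 h at the indicated concentrations. Lysis was in RIPA buffer with protease inhibitors, and 20-30 μg protein was run on SDS-PAGE. Blots were probed for γH2AX, with β-tubulin as the loading control, and detected by ECL.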

[15] = Plasma concentration in ICR mouse at 25 mg/kg, ip at 4 hrs postinjection by LC-tandem mass spectrometry analysis; format: ADME, organism-based
In short: (§3)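 Female ICR mice (20-23 g, 6-7 weeks old, n = 3) received a single 25 mg/kg intraperitoneal dose formulated in 5% DMSO/15% Solutol HS15/80% D5W. Plasma was sampled at 0.5, 1, 2, 4, 6, 8 and 24 h and protein-precipitated with methanol. Compound was quantified by LC-MS/MS against a standard curve.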

[16] = AUC (0 to infinity) in ICR mouse at 25 mg/kg, ip by LC-tandem mass spectrometry analysis; format: ADME, organism-based; set-up: time infinity, route intraperitoneal, dose 25 mg/kg; details: in vivo; in short: as §3
[17] = Acute toxicity in Balb/c mouse assessed as weight loss at 25 to 50 mg/kg, ip administered 5 times a week for 3 weeks; format: organism-based; details: in vivo, 504 h, dose 25-50 mg/kg
In short: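 Male BALB/c nude mice (5–6 weeks) received 5×10^6 Capan-1 cells s.c. in the right armpit. At a mean tumour volume of about 150 mm³, mice were randomised by tumour volume and body weight, 6 per group. Dosing was i.p. in 5% DMSO/20% PEG400/10% Cremophor EL/65% saline, once daily five times per week for 3 weeks. Body weight was measured 2–3 times weekly.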

[18] = Plasma concentration in ICR mouse at 25 mg/kg, ip at 24 hrs postinjection by LC-tandem mass spectrometry analysis; format: ADME, organism-based; in short: as §3
[19] = molecular target: T1, Protein cereblon/Poly [ADP-ribose] polymerase 1; experiment: Protac activity at CRBN/PARP1 in human SW-620 cells assessed as induction of PARP1 degradation at 30 nM measured after 2 hrs by Western blot analysis
[20] = molecular target: T1, Protein cereblon/Poly [ADP-ribose] polymerase 1; experiment: Protac activity at CRBN/PARP1 in human MDA-MB-436 cells assessed as induction of PARP1 degradation at 30 nM measured after 2 hrs by Western blot analysis
[21] = molecular target: T1, Protein cereblon/Poly [ADP-ribose] polymerase 1; experiment: Protac activity at CRBN/PARP1 in human MDA-MB-436 cells assessed as induction of PARP1 degradation at 30 nM incubated for 24 hrs in presence of 0.1 to 1 uM CRBN ligand pomalidomide by Western blot analysis

Structure (SMILES): O=C(CCCCCCCCCCC(=O)N1CCN(C(=O)c2cc(Cc3n[nH]c(=O)c4ccccc34)ccc2F)CC1)NCCNc1cccc2c1C(=O)N(C1CCC(=O)NC1=O)C2=O (stereo unspecified)
- Activity [1]: Active
- Activity [2]: Active
- Activity [3]: Active
- DC50 [4]: 509 pM
- Activity [5]: Active
- DC50 [6]: 263 pM
- Activity [7]: Active
- Activity [8]: Active
- Activity [9]: inactive
- Activity [10]: inactive
- Activity [11]: inactive
- Activity [12]: Active
- Activity [13]: Non-Toxic
- Activity [14]: Dose-dependent effect
- concentration at 4 h [15]: 182 nM
- AUC(0-inf) [16]: 5360 ng·h/mL
- Activity [17]: Non-Toxic
- concentration at 24 h [18]: > 10 nM
- Activity [19]: Active
- Activity [20]: Active
- Activity [21]: inactive
